From the RNAGym collection of RNA variant scans (doi:10.1002/anie.201605470)

B1: Osa-1-4 twister ribozyme (parent)
chain: CCGCCUAACACUGCCAAUGCCGGUCCCAAGCCCGGAUAAAAGUGGAGGGGGCGG

Variants of: B1
Test: self-cleavage, relative activity (ratio to wild type); higher = more cleavage; co-transcriptional
In short: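 The 48 positions downstream of the cleavage site in a 54-nucleotide Oryza sativa twister ribozyme template were synthesised at 97 % wild-type base and 1 % of each other base. The template was transcribed in vitro at 37 °C for 2 h, with self-cleavage allowed during transcription. Reads with or without upstream sequence after deep sequencing marked cleavage status, and relative activity is fraction cleaved normalised to wild type.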

Variant	self-cleavage
CCGCCUAACACUGCCAAUGCCGGUCCCAAGCCCGGAUAAUAGUGCAGGGGGCGG [A40U G45C]	0.06
CCGCCUAACACUGCCAAUGCCGGUCCCAAGCCCGGAUAAUAGUGAAGGGGGCGG [A40U G45A]	0.07
CCGCCUAACACUGCCAAUGCCGGUCCCAAGCCCGGAUAAUAGUGUAGGGGGCGG [A40U G45U]	0.07
CCGCCUAACACUGCCAAUACCGGUCCCAAGCCCGGAUAAUAGUGGAGGGGGCGG [A40U G19A]	0.17
CCGCCUAACACUGCCAAUCCCGGUCCCAAGCCCGGAUAAUAGUGGAGGGGGCGG [A40U G19C]	0.04
CCGCCUAACACUGCCAAUUCCGGUCCCAAGCCCGGAUAAUAGUGGAGGGGGCGG [A40U G19U]	0.08
CCGCCUAACACUGCCAAUGCCGGUGCCAAGCCCGGAUAAUAGUGGAGGGGGCGG [A40U C25G]	0.05
CCGCCUAACACUGCCAAUGCCGGUUCCAAGCCCGGAUAAUAGUGGAGGGGGCGG [A40U C25U]	0.13
CCGCCUAACACUGCCAAUGCCGGUACCAAGCCCGGAUAAUAGUGGAGGGGGCGG [A40U C25A]	0.06
CCGCCUAACACUGCCAAUGCCGGUCCCAAACCCGGAUAAUAGUGGAGGGGGCGG [A40U G30A]	0.03
CCGCCUAACACUGCCAAUGCCGGUCCCAAUCCCGGAUAAUAGUGGAGGGGGCGG [A40U G30U]	0.03
CCGCCUAACACUGCCAAUGCCGGUCCCAACCCCGGAUAAUAGUGGAGGGGGCGG [A40U G30C]	0.04
CCGCCUAACACUGCGAAUGCCGGUCCCAAGCCCGGAUAAUAGUGGAGGGGGCGG [A40U C15G]	0.11
CCGCCUAACACUGCAAAUGCCGGUCCCAAGCCCGGAUAAUAGUGGAGGGGGCGG [A40U C15A]	0.11
CCGCCUAACACUGCUAAUGCCGGUCCCAAGCCCGGAUAAUAGUGGAGGGGGCGG [A40U C15U]	0.1
CCGCCUAACACUGCCAAUGCCGGUCCCAAGCCAGGAUAAUAGUGGAGGGGGCGG [A40U C33A]	0.07
CCGCCUAACACUGCCAAUGCCGGUCCCAAGCCUGGAUAAUAGUGGAGGGGGCGG [A40U C33U]	0.15
CCGCCUAACACUGCCAAUGCCGGUCCCAAGCCGGGAUAAUAGUGGAGGGGGCGG [A40U C33G]	0.06
CCGCCUAACACUGCCAAUGCCGGUCUCAAGCCCGGAUAAUAGUGGAGGGGGCGG [A40U C26U]	0.14
CCGCCUAACACUGCCAAUGCCGGUCGCAAGCCCGGAUAAUAGUGGAGGGGGCGG [A40U C26G]	0.08
CCGCCUAACACUGCCAAUGCCGGUCACAAGCCCGGAUAAUAGUGGAGGGGGCGG [A40U C26A]	0.05
CCGCCUAACACUGCCAAUGCCCGUCCCAAGCCCGGAUAAUAGUGGAGGGGGCGG [A40U G22C]	0.06
CCGCCUAACACUGCCAAUGCCAGUCCCAAGCCCGGAUAAUAGUGGAGGGGGCGG [A40U G22A]	0.32
CCGCCUAACACUGCCAAUGCCUGUCCCAAGCCCGGAUAAUAGUGGAGGGGGCGG [A40U G22U]	0.21
CCGCCUAACACUGCCAAUGCCGGUCCCAAGCCCGGAUAAUAGUGGAGGGGGCGA [A40U G54A]	0.25

Variant	self-cleavage
CCGCCUAACACUGCCAAUGCCGGUCCCAAGCCCGGAUAAUAGUGGAGGGGGCGC [A40U G54C]	0.19
CCGCCUAACACUGCCAAUGCCGGUCCCAAGCCCGGAUAAUAGUGGAGGGGGCGU [A40U G54U]	0.47
CCGCCUAACACUGCCAAUGCCGGUCCCAAGCCCUGAUAAUAGUGGAGGGGGCGG [A40U G34U]	0.18
CCGCCUAACACUGCCAAUGCCGGUCCCAAGCCCAGAUAAUAGUGGAGGGGGCGG [A40U G34A]	0.23
CCGCCUAACACUGCCAAUGCCGGUCCCAAGCCCCGAUAAUAGUGGAGGGGGCGG [A40U G34C]	0.15
CCGCCUAACACUGCCAAUGCCGUUCCCAAGCCCGGAUAAUAGUGGAGGGGGCGG [A40U G23U]	0.05
CCGCCUAACACUGCCAAUGCCGCUCCCAAGCCCGGAUAAUAGUGGAGGGGGCGG [A40U G23C]	0.04
CCGCCUAACACUGCCAAUGCCGAUCCCAAGCCCGGAUAAUAGUGGAGGGGGCGG [A40U G23A]	0.11
CCGCCUAACACUGCCAAUGCCGGUCCCAAGCCCGGAUAAUAGUGGAGUGGGCGG [A40U G48U]	0.04
CCGCCUAACACUGCCAAUGCCGGUCCCAAGCCCGGAUAAUAGUGGAGAGGGCGG [A40U G48A]	0.06
CCGCCUAACACUGCCAAUGCCGGUCCCAAGCCCGGAUAAUAGUGGAGCGGGCGG [A40U G48C]	0.05
CCGCCUAACACUGCCAAUGCCGGUCCCAAGACCGGAUAAUAGUGGAGGGGGCGG [A40U C31A]	0.02
CCGCCUAACACUGCCAAUGCCGGUCCCAAGUCCGGAUAAUAGUGGAGGGGGCGG [A40U C31U]	0.2
CCGCCUAACACUGCCAAUGCCGGUCCCAAGGCCGGAUAAUAGUGGAGGGGGCGG [A40U C31G]	0.07
CCGCCUAACACUGCCAAUGCCGGUCCCAAGCCCGGAUAAUAGUGGUGGGGGCGG [A40U A46U]	0.07
CCGCCUAACACUGCCAAUGCCGGUCCCAAGCCCGGAUAAUAGUGGCGGGGGCGG [A40U A46C]	0.05
CCGCCUAACACUGCCAAUGCCGGUCCCAAGCCCGGAUAAUAGUGGGGGGGGCGG [A40U A46G]	0.05
CCGCCUAACACUGCCAAUGCCGGUCCCAAGCCCGGAUAAUAGUGGAGGGGGUGG [A40U C52U]	0.74
CCGCCUAACACUGCCAAUGCCGGUCCCAAGCCCGGAUAAUAGUGGAGGGGGAGG [A40U C52A]	0.4
CCGCCUAACACUGCCAAUGCCGGUCCCAAGCCCGGAUAAUAGUGGAGGGGGGGG [A40U C52G]	0.46
CCGCCUAACACUGCCAAUGCCGGUCCCAAGCCCGCAUAAUAGUGGAGGGGGCGG [A40U G35C]	0.09
CCGCCUAACACUGCCAAUGCCGGUCCCAAGCCCGUAUAAUAGUGGAGGGGGCGG [A40U G35U]	0.41
CCGCCUAACACUGCCAAUGCCGGUCCCAAGCCCGAAUAAUAGUGGAGGGGGCGG [A40U G35A]	0.58
CCGCCUAACACUUCCAAUGCCGGUCCCAAGCCCGGAUAAUAGUGGAGGGGGCGG [A40U G13U]	0.01
CCGCCUAACACUACCAAUGCCGGUCCCAAGCCCGGAUAAUAGUGGAGGGGGCGG [A40U G13A]	0.06

Variant	self-cleavage
CCGCCUAACACUCCCAAUGCCGGUCCCAAGCCCGGAUAAUAGUGGAGGGGGCGG [A40U G13C]	0.02
CCGCCUAACACUGCCAAUGCAGGUCCCAAGCCCGGAUAAUAGUGGAGGGGGCGG [A40U C21A]	0.15
CCGCCUAACACUGCCAAUGCUGGUCCCAAGCCCGGAUAAUAGUGGAGGGGGCGG [A40U C21U]	0.59
CCGCCUAACACUGCCAAUGCGGGUCCCAAGCCCGGAUAAUAGUGGAGGGGGCGG [A40U C21G]	0.05
CCGCCUAAAACUGCCAAUGCCGGUCCCAAGCCCGGAUAAUAGUGGAGGGGGCGG [A40U C9A]	0.09
CCGCCUAAUACUGCCAAUGCCGGUCCCAAGCCCGGAUAAUAGUGGAGGGGGCGG [A40U C9U]	0.2
CCGCCUAAGACUGCCAAUGCCGGUCCCAAGCCCGGAUAAUAGUGGAGGGGGCGG [A40U C9G]	0.17
CCGCCUAACACUGCCAAUGACGGUCCCAAGCCCGGAUAAUAGUGGAGGGGGCGG [A40U C20A]	0.64
CCGCCUAACACUGCCAAUGGCGGUCCCAAGCCCGGAUAAUAGUGGAGGGGGCGG [A40U C20G]	0.07
CCGCCUAACACUGCCAAUGUCGGUCCCAAGCCCGGAUAAUAGUGGAGGGGGCGG [A40U C20U]	0.81
CCGCCUAACACUGCCAAUGCCGGUCCCAAGCCCGGAUAAUAGUGGAGGGAGCGG [A40U G50A]	0.43
CCGCCUAACACUGCCAAUGCCGGUCCCAAGCCCGGAUAAUAGUGGAGGGCGCGG [A40U G50C]	0.18
CCGCCUAACACUGCCAAUGCCGGUCCCAAGCCCGGAUAAUAGUGGAGGGUGCGG [A40U G50U]	0.34
CCGCCUAACACUGCCAAUGCCGGUCCCAAGCCCGGAUAAUAGUGGAGGGGGCAG [A40U G53A]	0.19
CCGCCUAACACUGCCAAUGCCGGUCCCAAGCCCGGAUAAUAGUGGAGGGGGCCG [A40U G53C]	0.06
CCGCCUAACACUGCCAAUGCCGGUCCCAAGCCCGGAUAAUAGUGGAGGGGGCUG [A40U G53U]	0.11
CCGCCUAACACUGCCAAUGCCGGUCCCAAGCGCGGAUAAUAGUGGAGGGGGCGG [A40U C32G]	0.07
CCGCCUAACACUGCCAAUGCCGGUCCCAAGCACGGAUAAUAGUGGAGGGGGCGG [A40U C32A]	0.07
CCGCCUAACACUGCCAAUGCCGGUCCCAAGCUCGGAUAAUAGUGGAGGGGGCGG [A40U C32U]	0.08
CCGCCUAACACUGCCAAUGCCGGUCCCAAGCCCGGAUAAUAGUCGAGGGGGCGG [A40U G44C]	0.43
CCGCCUAACACUGCCAAUGCCGGUCCCAAGCCCGGAUAAUAGUUGAGGGGGCGG [A40U G44U]	0.26
CCGCCUAACACUGCCAAUGCCGGUCCCAAGCCCGGAUAAUAGUAGAGGGGGCGG [A40U G44A]	0.25
CCGCCUAACACAGCCAAUGCCGGUCCCAAGCCCGGAUAAUAGUGGAGGGGGCGG [A40U U12A]	1
CCGCCUAACACCGCCAAUGCCGGUCCCAAGCCCGGAUAAUAGUGGAGGGGGCGG [A40U U12C]	0.19
CCGCCUAACACGGCCAAUGCCGGUCCCAAGCCCGGAUAAUAGUGGAGGGGGCGG [A40U U12G]	0.36

Variant	self-cleavage
CCGCCUAACACUGCCAAAGCCGGUCCCAAGCCCGGAUAAUAGUGGAGGGGGCGG [A40U U18A]	0.77
CCGCCUAACAAUGCCAAUGCCGGUCCCAAGCCCGGAUAAUAGUGGAGGGGGCGG [A40U C11A]	0.1
CCGCCUAACAGUGCCAAUGCCGGUCCCAAGCCCGGAUAAUAGUGGAGGGGGCGG [A40U C11G]	0.06
CCGCCUAACAUUGCCAAUGCCGGUCCCAAGCCCGGAUAAUAGUGGAGGGGGCGG [A40U C11U]	0.33
CCGCCUAACACUGGCAAUGCCGGUCCCAAGCCCGGAUAAUAGUGGAGGGGGCGG [A40U C14G]	0.13
CCGCCUAACACUGACAAUGCCGGUCCCAAGCCCGGAUAAUAGUGGAGGGGGCGG [A40U C14A]	0.15
CCGCCUAACACUGUCAAUGCCGGUCCCAAGCCCGGAUAAUAGUGGAGGGGGCGG [A40U C14U]	0.11
CCGCCUAACACUGCCAAUGCCGGUCCCAAGCCCGGAUAAUAGUGGAGGUGGCGG [A40U G49U]	0.08
CCGCCUAACACUGCCAAUGCCGGUCCCAAGCCCGGAUAAUAGUGGAGGAGGCGG [A40U G49A]	0.07
CCGCCUAACACUGCCAAUGCCGGUCCCAAGCCCGGAUAAUAGUGGAGGCGGCGG [A40U G49C]	0.05
CCGCCUAACACUGCCAAUGCCGGUCCCAAGCCCGGAUAAUAGUGGAGGGGACGG [A40U G51A]	0.18
CCGCCUAACACUGCCAAUGCCGGUCCCAAGCCCGGAUAAUAGUGGAGGGGCCGG [A40U G51C]	0.06
CCGCCUAACACUGCCAAUGCCGGUCCCAAGCCCGGAUAAUAGUGGAGGGGUCGG [A40U G51U]	0.1
CCGCCUAACACUGCCAAUGCCGGUCCAAAGCCCGGAUAAUAGUGGAGGGGGCGG [A40U C27A]	0.09
CCGCCUAACACUGCCAAUGCCGGUCCGAAGCCCGGAUAAUAGUGGAGGGGGCGG [A40U C27G]	0.06
CCGCCUAACACUGCCAAUGCCGGUCCUAAGCCCGGAUAAUAGUGGAGGGGGCGG [A40U C27U]	0.1
CCGCCUAACACUGCCAAUGCCGGUCCCAAGCCCGGAUAAUAGUGGACGGGGCGG [A40U G47C]	0.06
CCGCCUAACACUGCCAAUGCCGGUCCCAAGCCCGGAUAAUAGUGGAUGGGGCGG [A40U G47U]	0.09
CCGCCUAACACUGCCAAUGCCGGUCCCAAGCCCGGAUAAUAGUGGAAGGGGCGG [A40U G47A]	0.09
CCGCCUAACACUGCCAAUGCCGGUCCCAAGCCCGGAUAAUACUGGAGGGGGCGG [A40U G42C]	0.11
CCGCCUAACACUGCCAAUGCCGGUCCCAAGCCCGGAUAAUAAUGGAGGGGGCGG [A40U G42A]	0.1
CCGCCUAACACUGCCAAUGCCGGUCCCAAGCCCGGAUAAUAUUGGAGGGGGCGG [A40U G42U]	0.06
